# Results published in ChEMBL document CHEMBL4689842, “EUbOPEN Chemogenomics Library wave 1” (2021).
# Tested on: HEK-293T
# Assay: Multiplex assay against HEK293T;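 as to Population Tubulin-Different-Phenotype (%): share of the cells with healthy nuclei that show this phenotype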
# Assay type: toxicity, cell-based
# Conditions: human
# Outline: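 Live cells were stained at seeding with Hoechst33342, BioTracker Green Microtubule Cytoskeleton Dye, MitoTracker Red and Annexin V Alexa Fluor 680. Following compound addition, they were imaged on a CQ1 microscope at 37°C and 5% CO2 and gated by CellPathfinder machine learning into Hoechst high-intensity objects or normal cells, with normal cells split into healthy, pyknosed or fragmented nuclei and pyknosed cells into mitotic or apoptotic. Tubulin, mitochondrial-mass and membrane-permeability phenotypes are per cents of healthy-nucleus cells.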
# [1] = 12 h, 1 µM, compound concentration 1 uM, replicate 1
# [2] = 12 h, 1 µM, compound concentration 1 uM, replicate 2
# [3] = 12 h, 10 µM, compound concentration 10 uM, replicate 1
# [4] = 12 h, 10 µM, compound concentration 10 uM, replicate 2
# [5] = 24 h, 1 µM, compound concentration 1 uM, replicate 1
# [6] = 24 h, 1 µM, compound concentration 1 uM, replicate 2
# [7] = 24 h, 10 µM, compound concentration 10 uM, replicate 1
# [8] = 24 h, 10 µM, compound concentration 10 uM, replicate 2
# [9] = 48 h, 1 µM, compound concentration 1 uM, replicate 1
# [10] = 48 h, 1 µM, compound concentration 1 uM, replicate 2
# [11] = 48 h, 10 µM, compound concentration 10 uM, replicate 1
# [12] = 48 h, 10 µM, compound concentration 10 uM, replicate 2
smiles,measurement,setting,value
c1cn2cc(-c3ccc4cn[nH]c4c3)nc(Nc3ccc(N4CCOCC4)cc3)c2n1 [ENTOSPLETINIB],Population Apoptotic (%),[1],54%
same,Population Fragmented Nuclei (%),[1],8%
same,Population Healthy Nuclei (%),[1],40%
same,Population Hoechst High Intensity Objects (%),[1],16%
same,Population Membrane Permeable-Phenotype (%),[1],0%
same,Population Mitochondria Different-Phenotype (%),[1],95%
same,Population Mitotic Cells (%),[1],45%
same,Population Normal (%),[1],83%
same,Population Pyknosed Nuclei (%),[1],50%
same,Population Tubulin-Different-Phenotype (%),[1],74%
same,Total Cell Count,[1],207
same,Population Apoptotic (%),[2],22%
same,Population Fragmented Nuclei (%),[2],2%
same,Population Healthy Nuclei (%),[2],36%
same,Population Hoechst High Intensity Objects (%),[2],4%
same,Population Membrane Permeable-Phenotype (%),[2],10%
same,Population Mitochondria Different-Phenotype (%),[2],57%
same,Population Mitotic Cells (%),[2],77%
same,Population Normal (%),[2],95%
same,Population Pyknosed Nuclei (%),[2],60%
same,Population Tubulin-Different-Phenotype (%),[2],57%
same,Total Cell Count,[2],197
same,Population Apoptotic (%),[3],41%
same,Population Fragmented Nuclei (%),[3],77%
same,Population Healthy Nuclei (%),[3],6%
same,Population Hoechst High Intensity Objects (%),[3],27%
same,Population Membrane Permeable-Phenotype (%),[3],8%
same,Population Mitochondria Different-Phenotype (%),[3],89%
same,Population Mitotic Cells (%),[3],58%
same,Population Normal (%),[3],72%
same,Population Pyknosed Nuclei (%),[3],16%
same,Population Tubulin-Different-Phenotype (%),[3],81%
same,Total Cell Count,[3],1068
same,Population Apoptotic (%),[4],35%
same,Population Fragmented Nuclei (%),[4],52%
same,Population Healthy Nuclei (%),[4],8%
same,Population Hoechst High Intensity Objects (%),[4],22%
same,Population Membrane Permeable-Phenotype (%),[4],7%
same,Population Mitochondria Different-Phenotype (%),[4],85%
same,Population Mitotic Cells (%),[4],64%
same,Population Normal (%),[4],77%
same,Population Pyknosed Nuclei (%),[4],38%
same,Population Tubulin-Different-Phenotype (%),[4],85%
same,Total Cell Count,[4],431
same,Population Apoptotic (%),[5],43%
same,Population Fragmented Nuclei (%),[5],6%
same,Population Healthy Nuclei (%),[5],52%
same,Population Hoechst High Intensity Objects (%),[5],15%
same,Population Membrane Permeable-Phenotype (%),[5],6%
same,Population Mitochondria Different-Phenotype (%),[5],93%
same,Population Mitotic Cells (%),[5],56%
same,Population Normal (%),[5],84%
same,Population Pyknosed Nuclei (%),[5],41%
same,Population Tubulin-Different-Phenotype (%),[5],72%
same,Total Cell Count,[5],227
same,Population Apoptotic (%),[6],24%
same,Population Fragmented Nuclei (%),[6],4%
same,Population Healthy Nuclei (%),[6],60%
same,Population Hoechst High Intensity Objects (%),[6],2%
same,Population Membrane Permeable-Phenotype (%),[6],5%
same,Population Mitochondria Different-Phenotype (%),[6],48%
same,Population Mitotic Cells (%),[6],75%
same,Population Normal (%),[6],97%
same,Population Pyknosed Nuclei (%),[6],35%
same,Population Tubulin-Different-Phenotype (%),[6],61%
same,Total Cell Count,[6],259
same,Population Apoptotic (%),[7],33%
same,Population Fragmented Nuclei (%),[7],75%
same,Population Healthy Nuclei (%),[7],8%
same,Population Hoechst High Intensity Objects (%),[7],28%
same,Population Membrane Permeable-Phenotype (%),[7],11%
same,Population Mitochondria Different-Phenotype (%),[7],85%
same,Population Mitotic Cells (%),[7],66%
same,Population Normal (%),[7],71%
same,Population Pyknosed Nuclei (%),[7],15%
same,Population Tubulin-Different-Phenotype (%),[7],75%
same,Total Cell Count,[7],988
same,Population Apoptotic (%),[8],40%
same,Population Fragmented Nuclei (%),[8],51%
same,Population Healthy Nuclei (%),[8],12%
same,Population Hoechst High Intensity Objects (%),[8],20%
same,Population Membrane Permeable-Phenotype (%),[8],4%
same,Population Mitochondria Different-Phenotype (%),[8],88%
same,Population Mitotic Cells (%),[8],59%
same,Population Normal (%),[8],79%
same,Population Pyknosed Nuclei (%),[8],35%
same,Population Tubulin-Different-Phenotype (%),[8],93%
same,Total Cell Count,[8],430
same,Population Apoptotic (%),[9],43%
same,Population Fragmented Nuclei (%),[9],10%
same,Population Healthy Nuclei (%),[9],71%
same,Population Hoechst High Intensity Objects (%),[9],7%
same,Population Membrane Permeable-Phenotype (%),[9],1%
same,Population Mitochondria Different-Phenotype (%),[9],56%
same,Population Mitotic Cells (%),[9],56%
same,Population Normal (%),[9],92%
same,Population Pyknosed Nuclei (%),[9],17%
same,Population Tubulin-Different-Phenotype (%),[9],45%
same,Total Cell Count,[9],307
same,Population Apoptotic (%),[10],18%
same,Population Fragmented Nuclei (%),[10],6%
same,Population Healthy Nuclei (%),[10],74%
same,Population Hoechst High Intensity Objects (%),[10],2%
same,Population Membrane Permeable-Phenotype (%),[10],5%
same,Population Mitochondria Different-Phenotype (%),[10],21%
same,Population Mitotic Cells (%),[10],81%
same,Population Normal (%),[10],97%
same,Population Pyknosed Nuclei (%),[10],19%
same,Population Tubulin-Different-Phenotype (%),[10],55%
same,Total Cell Count,[10],378
same,Population Apoptotic (%),[11],23%
same,Population Fragmented Nuclei (%),[11],64%
same,Population Healthy Nuclei (%),[11],18%
same,Population Hoechst High Intensity Objects (%),[11],25%
same,Population Membrane Permeable-Phenotype (%),[11],6%
same,Population Mitochondria Different-Phenotype (%),[11],43%
same,Population Mitotic Cells (%),[11],76%
same,Population Normal (%),[11],74%
same,Population Pyknosed Nuclei (%),[11],16%
same,Population Tubulin-Different-Phenotype (%),[11],57%
same,Total Cell Count,[11],913
same,Population Apoptotic (%),[12],26%
same,Population Fragmented Nuclei (%),[12],47%
same,Population Healthy Nuclei (%),[12],25%
same,Population Hoechst High Intensity Objects (%),[12],20%
same,Population Membrane Permeable-Phenotype (%),[12],4%
same,Population Mitochondria Different-Phenotype (%),[12],71%
same,Population Mitotic Cells (%),[12],73%
same,Population Normal (%),[12],79%
same,Population Pyknosed Nuclei (%),[12],27%
same,Population Tubulin-Different-Phenotype (%),[12],93%
same,Total Cell Count,[12],444
